# A selection: hits, their analogues and other compounds. The true share with any hit is near 5.7%.
# T cruzi repl = blocks replication of Trypanosoma cruzi. inhibition, % (test concentration not listed). T. cruzi beta-gal in NIH3T3, luminescence, 90 h. AID 1885. hit rate 1.4% among 300,000;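 active means mean inhibition across valid replicates above about 55%, limit read from the data; inconclusive means mean below that limit but half or more replicates reach it; inactive means mean below it, under half of replicates reach it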;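 further: signal also drops with host cell toxicity which is not excluded here; 0% = plate median of DMSO wells and 100% = zero luminescence signal; higher percent means less beta-gal luminescence so fewer parasites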
#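 Material: NIH/3T3 host cells with β-galactosidase reporter T. cruzi; Input: 5,000 host fibroblasts per well; Medium: DMEM, 2% fetal bovine serum; Compound: 50 nL DMSO compound solution per well; Schedule: 3 h host attachment, then at least 90 h co-culture; Detection: luminescent β-galactosidase signal after 60 min lysis.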
# SKKanGAS inh = blocks kanamycin growth of S. pyogenes SKKanGAS strain; BacTiter-Glo, 6 h; inhibition, % at 7.5 µM; hit rate 1.3% among 300,000;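 active means mean replicate score, as percent of positive control median, at least 50; inconclusive means mean below 50 but one replicate at or above 50; inactive means mean and every replicate below 50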;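 further: strain carries kanamycin resistance gene driven by streptokinase promoter and grows in 40 µg/ml kanamycin; loss of luminescence reflects streptokinase promoter inhibition or plain growth inhibition; 0% = median of DMSO wells and 100% = positive control at its reference dose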
# Mdm2 MdmX PPI = human Mdm2/MdmX binding inhibition; inhibition, % at 8 µM; SaOS-2 split-luciferase Mdm2/MdmX complementation, luminescence; O15151+Q00987; hit rate 3% among 330,000;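 active means inhibition of at least 50% at 8 µM in the primary screen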
# Target sequence (O15151 whole entry, looked up): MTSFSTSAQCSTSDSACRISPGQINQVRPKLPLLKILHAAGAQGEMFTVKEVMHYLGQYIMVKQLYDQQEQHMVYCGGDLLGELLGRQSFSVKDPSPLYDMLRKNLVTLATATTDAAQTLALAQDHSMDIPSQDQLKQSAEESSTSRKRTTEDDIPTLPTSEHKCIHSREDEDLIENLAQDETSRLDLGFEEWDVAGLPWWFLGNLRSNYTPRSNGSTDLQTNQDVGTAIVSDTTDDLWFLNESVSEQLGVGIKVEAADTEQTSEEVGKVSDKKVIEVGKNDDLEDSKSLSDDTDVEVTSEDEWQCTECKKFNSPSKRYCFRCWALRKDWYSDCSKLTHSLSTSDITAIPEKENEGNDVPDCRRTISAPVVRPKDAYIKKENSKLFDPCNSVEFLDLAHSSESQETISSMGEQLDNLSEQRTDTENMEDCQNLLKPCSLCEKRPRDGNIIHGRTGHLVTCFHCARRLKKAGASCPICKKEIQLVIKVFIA
# Target sequence (Q00987 whole entry, looked up): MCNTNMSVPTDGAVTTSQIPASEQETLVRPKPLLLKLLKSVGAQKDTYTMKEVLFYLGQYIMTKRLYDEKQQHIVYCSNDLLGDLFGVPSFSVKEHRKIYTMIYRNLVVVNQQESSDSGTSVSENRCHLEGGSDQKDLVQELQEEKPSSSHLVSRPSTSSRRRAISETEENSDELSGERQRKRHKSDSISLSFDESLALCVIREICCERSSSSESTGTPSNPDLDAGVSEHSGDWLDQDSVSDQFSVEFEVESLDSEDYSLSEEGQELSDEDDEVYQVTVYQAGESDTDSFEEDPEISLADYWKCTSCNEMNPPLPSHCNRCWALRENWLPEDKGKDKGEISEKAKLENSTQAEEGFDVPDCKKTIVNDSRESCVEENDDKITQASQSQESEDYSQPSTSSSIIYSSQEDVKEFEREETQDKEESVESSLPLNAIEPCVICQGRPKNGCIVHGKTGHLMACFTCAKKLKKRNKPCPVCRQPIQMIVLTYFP
# Beta cell apopt = beta cell apoptosis inhibition; INS-1E cytokine-induced death, ATP luminescence, 48 h; percent of positive-control rescue, neutral wells zero; protection from apoptosis, % (test concentration not listed); hit rate 0.8% among 300,000;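 active means Every replicate reaches about 75%, or at least half do and their mean reaches it too, limit read from the data; inconclusive means At least half of replicates reach the limit but their mean does not; inactive means Under half of replicates reach the limit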;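 further: 0% = cytokine-treated negative control wells and 100% = positive control rescue; higher means more ATP so stronger rescue from cytokine killing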
# Calb FLC = affects C. albicans growth with fluconazole. C. albicans CaCi-2 + fluconazole, Alamar Blue growth, 48 h. AID 1979. hit rate 0.57% among 300,000. growth inhibition, % (concentration not given with the values);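 active means growth inhibition above about 58% in most replicates, limit read from the data, passing the limit was not always enough; inconclusive means exactly half the replicates above a set limit; inactive means most replicates below a set limit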;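 further: all wells also contain fluconazole at 8 µg/ml as a sub-toxic cotreatment; 0% = median of DMSO wells and 100% = median of geldanamycin control wells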
# CSC inhib = blocks cancer stem cells; cancer stem cell-like cells viability, luminescence; inhibition, % at 7.5 µM; hit rate 1.1% among 300,000; AID 2717; in the data active means inhibition above about 75%; inconclusive means no clear call, values can overlap the other calls; tested in HMLE shEcad cells
# Mdm2-MdmX conf = human Mdm2/MdmX binding inhibition, confirmed; inhibition, % at 8 µM; luminescent assay; hit rate 55% among 10,000; AID 489028; shares compounds with Mdm2 MdmX PPI; in the data active means inhibition above about 40%
# Full FLuc ctr = inhibits full-length luciferase, flagging false Mdm2/MdmX hits; shares compounds with Mdm2 MdmX PPI; SaOS-2 full-length luciferase counterscreen, luminescence; inhibition, % at 8 µM; hit rate 77% among 6,200; AID 504607;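 active means mean inhibition at 8 µM reaching about 37%, which flags the compound as non-specific, limit read from the data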;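 further: p53-null SaOS-2 cells with luciferase driven by a doxycycline-inducible promoter; compound on cells about two nights before reading with doxycycline added after day one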
# * = called active by the depositor; ? = inconclusive; · = no result given.
SMILES,T cruzi repl,SKKanGAS inh,Mdm2 MdmX PPI,Beta cell apopt,Calb FLC,CSC inhib,Mdm2-MdmX conf,Full FLuc ctr
CCN(CC)CCn1c(SCC(=O)NCc2ccccc2)nc2c(sc3ccccc32)c1=O,7,4,75*,-4,-10,-2,28,·
CCOC(=O)c1ccc(NC(=O)c2nc[nH]c2C(=O)NCCNC(=O)c2[nH]cnc2C(=O)Nc2ccc(C(=O)OCC)cc2)cc1,·,·,100*,11,·,122*,41*,81*
Cc1ccc2c(c1)C1CN(C)CCC1N2Sc1ccccc1[N+](=O)[O-] (stereo not drawn),25,-7,61*,-5,97*,10,40*,62*
O=C(Nc1ccc(O)c2c(=O)cc(-c3ccccc3Cl)oc12)c1ccc(Cl)c(Cl)c1,-8,-4,66*,-2,2,-3,26,·
O=C1C(=O)N(c2nccs2)C(c2ccccc2)/C1=C(\O)c1ccc2c(c1)OCCO2 (stereo not drawn),-49,13,74*,-6,-9,42,88*,21
O=C(c1ccc2c(c1)[nH]c(=S)n1c3ccccc3nc21)N1CCN(c2cccc(Cl)c2)CC1,11,32,85*,82*,18,21,5,·
Cc1cc(C)n(-c2ccc(S(=O)(=O)N3CCOCC3)cc2[N+](=O)[O-])n1,-10,1,-11,-5,-7,-15,·,·
CCOc1ccc(NC(=O)CN2CCN(CC(=O)Nc3ccc(C(N)=O)cc3)CC2)cc1,-10,10,15,-3,-10,-2,·,·
COc1ccc(-c2csc(NC(=O)CCn3cnc4ccccc4c3=O)n2)cc1OC,-16,5,58*,19,1,-3,2,·
CC(=O)Nc1ccc(S(=O)(=O)N2CC3(C)CC2CC(C)(C)C3)cc1 (stereo not drawn),-4,1,-1,3,1,-6,·,·
Oc1cc(-c2cccnc2)cc2cccnc12,·,·,76*,11,·,46,50*,14
CCOc1ccc(C(=O)Nc2cc(C)c3c(=O)oc4ccccc4c3n2)cc1,-7,9,65*,-3,1,1,-21,·
N#CC1=C(N)NC(SCc2ccc(F)cc2)=C(C#N)C12CCCCC2,·,-10,59*,7,0,62,60*,72*
COc1cc(/C=C(\C#N)c2ccccn2)ccc1OCC(=O)Nc1cccc(C(F)(F)F)c1,6,0,61*,-5,-28,37,52*,57*
O=C(OCc1c(-c2ccccc2)ncc2ccccc12)c1ccc(C(F)(F)F)cc1,·,·,78*,6,·,8,0,·
CS(=O)(=O)N(CC(=O)N1CCN(c2ccccc2)CC1)c1ccc(Cl)c(C(F)(F)F)c1,2,-1,15,-6,-4,3,·,·
CC1=CC(=O)C=C(C)C1=NOc1ccccc1[N+](=O)[O-],-9,3,72*,0,0,-16,14,·
Cn1c(=O)[nH]c(=O)c2c1nc([N+](=O)[O-])n2Cc1ccccc1,35,1,96*,98*,36,49,79*,56*
Cc1ccc(Cl)cc1NC(=O)CC(O)(C(F)(F)F)C(F)(F)F,2,12,59*,·,-38,42,28,·
COc1cccc(CNCCc2c[nH]c3ccccc23)c1OCc1ccccc1,42,25,54*,15,-1,26,25,·
COc1ccc(-c2cc3c(=O)n(CC(=O)NCCCN4CCC(N5CCCCC5)CC4)ncn3n2)cc1,30,-1,67*,5,·,18,26,·
COCCN(C(=O)COC(=O)c1ccc(Cl)nc1)c1c(N)n(Cc2ccccc2)c(=O)[nH]c1=O,-6,-6,0,-5,-4,·,·,·
O=C(Nc1cccc(F)c1)C1CCN(C(=O)N2CCOc3ccccc32)CC1,44,-7,2,2,-1,-10,·,·
COC(=O)c1[nH]c2c(c1C)C(=O)CC(c1cccc(OC)c1)C2 (stereo not drawn),35,1,54*,31,-3,67,59*,92*
Cc1ccn2c(Nc3ccccc3C)c(-c3ccncc3)nc2c1,61*,-5,59*,-46,29,-2,34,·
SMILES,T cruzi repl,SKKanGAS inh,Mdm2 MdmX PPI,Beta cell apopt,Calb FLC,CSC inhib,Mdm2-MdmX conf,Full FLuc ctr
CCn1ccnc1CN1CCCCC1C(=O)Nc1ccc(Oc2cccnc2)cc1 (stereo not drawn),-5,-1,49,-2,-4,23,·,·
O=C(c1cc([N+](=O)[O-])ccc1N1CCOCC1)N1CCN(S(=O)(=O)c2cc(Cl)ccc2Cl)CC1,13,0,13,5,2,-6,·,·
CCOc1ncccc1C(=O)Nc1cccc(S(=O)(=O)N2CCOCC2)c1,·,·,-7,-3,·,-33,·,·
Cc1cc(C(=O)NC2CC(C)(C)Cc3c2cnn3-c2ccccc2)n(C)n1 (stereo not drawn),-2,4,21,2,2,-8,·,·
O=C(c1ccc([N+](=O)[O-])cc1)N(Cc1cccs1)C1CCS(=O)(=O)C1 (stereo not drawn),-11,1,-21,-4,0,-10,·,·
COc1cc(C2C(C#N)=C(N)Oc3cc(N(C)C)ccc32)cc2c1OCO2 (stereo not drawn),1,-4,78*,69,2,52,64*,112*
Cc1cccc(/C=C/c2onc(C)c2S(=O)(=O)N2CCC(C(=O)N3CCCCCC3)CC2)c1,-16,18,21,19,-16,44,·,·
Cc1ccc(C(=O)Nc2sc(C)c(-c3ccccc3)c2C(N)=O)cc1[N+](=O)[O-],23,3,72*,9,2,-12,-3,·
CCc1ccc2c(c1)C1(NN=C(c3cccc4ccccc34)S1)C(=O)N2 (stereo not drawn),53,79*,78*,63,-1,9,75*,30
CCC1ON(c2ccccc2)C2c3nc4ccccc4n3CC12 (stereo not drawn),-22,0,12,3,-4,0,·,·
Cc1ccc(N/C(N)=N/c2nc(C)cc(N3CCCCC3)n2)c(C)c1,69*,-8,78*,111*,14,7,40*,67*
O=C(N/N=C/c1cc(Br)c(Br)s1)c1ccncc1,39,7,51*,85*,26,52,31,·
COc1cc(OC)cc(C(=O)Nc2nc(CC(=O)NCCc3ccccc3)cs2)c1,-7,26,-6,-2,5,-6,·,·
Cc1ccc(S(=O)(=O)c2nc(S(=O)(=O)c3ccccc3)sc2N2CCN(C)CC2)cc1,31,0,61*,·,-8,·,47*,24
CCOc1ccccc1CNS(=O)(=O)c1cnc[nH]1,3,-2,-1,-7,0,-9,·,·
CC1=CN2C(=N)/C(=C/c3cn(CCCOc4ccccc4C)c4ccccc34)C(=O)N=C2S1,0,2,4,23,1,3,·,·
COc1cccc(C(=O)Nc2nc(-c3ccc(S(=O)(=O)N4CCOCC4)cc3)cs2)c1,20,9,58*,7,-4,29,4,·

# Bioassay records deposited in PubChem by several laboratories.
